Values after ≈ are worked out from the molar mass of the structure shown.
Experiments:
Assay type in all cases: functional
Escherichia coli [1] = assay: Antimicrobial activity against Escherichia coli DH5[alpha] isolate GC 7668 expressing bla SHV-48 gene by microdilution method
How it was run: (§1)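 Broth microdilution MIC. Plates with serial dilutions of each β-lactam inoculated to 10^5 CFU/ml, incubated 18 to 22 h at 35°C in ambient air. MIC = lowest concentration completely inhibiting growth by unaided eye. Strains carrying the novel β-lactamases are recombinants, with the genes shotgun cloned into pCLL2300.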

Escherichia coli [2] = assay: Antimicrobial activity against Escherichia coli ATCC 25922 by microdilution method; how it was run: as §1
Escherichia coli [3] = assay: Antimicrobial activity against Escherichia coli DH5[alpha] by microdilution method; how it was run: as §1
Escherichia coli [4] = assay: Antimicrobial activity against Escherichia coli DH5[alpha] isolate GC 8130 expressing bla SHV-1 gene by microdilution method; how it was run: as §1
Escherichia coli [5] = assay: Antimicrobial activity against Escherichia coli DH5[alpha] isolate GC 8133 expressing bla […] gene by microdilution method
How it was run: (§2)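 Recombinant strains carrying the cloned β-lactamase gene (shotgun cloned into pCLL2300, confirmed by standard sequencing) tested by broth microdilution. Serial antibiotic dilutions were inoculated to 10^5 CFU/ml and incubated 18 to 22 h at 35°C in ambient air. MIC was the lowest concentration completely inhibiting growth by unaided eye.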

Escherichia coli [6] = assay: Antimicrobial activity against Escherichia coli DH5[alpha] isolate GC 8128 expressing bla SHV-105 gene by microdilution method; how it was run: as §2
Escherichia coli [7] = assay: Antimicrobial activity against Escherichia coli DH5[alpha] isolate GC 8130 expressing bla SHV-1 gene by microdilution method in presence of Tazobactam
How it was run: (§3)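 Broth microdilution MIC. Plates of serial antibiotic dilutions inoculated to 10^5 CFU/ml and incubated 18 to 22 h at 35°C in ambient air. MIC is the lowest concentration giving complete growth inhibition by unaided eye. The recombinant strains carry shotgun-cloned bla genes in pCLL2300.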

Escherichia coli [8] = assay: Antimicrobial activity against Escherichia coli DH5[alpha] isolate GC 8128 expressing bla SHV-105 gene by microdilution method in presence of Tazobactam; how it was run: as §3
Escherichia coli [9] = assay: Antimicrobial activity against Escherichia coli DH5[alpha] isolate GC 8133 expressing bla […] gene by microdilution method in presence of Tazobactam; how it was run: as §3
Escherichia coli [10] = assay: Antimicrobial activity against Escherichia coli ATCC 25922 by microdilution method in presence of Tazobactam; how it was run: as §3
Escherichia coli [11] = assay: Antimicrobial activity against Escherichia coli DH5[alpha] isolate GC 7668 expressing bla SHV-48 gene by microdilution method in presence of Tazobactam; how it was run: as §3
Escherichia coli [12] = assay: Antimicrobial activity against Escherichia coli DH5[alpha] by microdilution method in presence of Tazobactam; how it was run: as §3
Escherichia coli [13] = assay: Antimicrobial activity against Escherichia coli DH5[alpha] isolate GC 8130 expressing bla SHV-1 gene by Etest method
Escherichia coli [14] = assay: Antimicrobial activity against Escherichia coli ATCC 25922 by Etest method
Escherichia coli [15] = assay: Antimicrobial activity against Escherichia coli DH5[alpha] isolate GC 8133 expressing bla […] gene by Etest method in presence of clavulanic acid
Escherichia coli [16] = assay: Antimicrobial activity against Escherichia coli DH5[alpha] isolate GC 8128 expressing bla SHV-105 gene by Etest method
Escherichia coli [17] = assay: Antimicrobial activity against Escherichia coli DH5[alpha] isolate GC 8130 expressing bla SHV-1 gene by Etest method in presence of clavulanic acid
Escherichia coli [18] = assay: Antimicrobial activity against Escherichia coli DH5[alpha] isolate GC 7668 expressing bla SHV-48 gene by Etest method in presence of clavulanic acid
Escherichia coli [19] = assay: Antimicrobial activity against Escherichia coli DH5[alpha] by Etest method in presence of clavulanic acid
Escherichia coli [20] = assay: Antimicrobial activity against Escherichia coli DH5[alpha] isolate GC 7668 expressing bla SHV-48 gene by Etest method
Escherichia coli [21] = assay: Antimicrobial activity against Escherichia coli DH5[alpha] isolate GC 8133 expressing bla […] gene by Etest method
Escherichia coli [22] = assay: Antimicrobial activity against Escherichia coli DH5[alpha] isolate GC 8128 expressing bla SHV-105 gene by Etest method in presence of clavulanic acid
How it was run: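 The blaSHV-105 gene was shotgun-cloned into vector pCLL2300, and the insert was confirmed by standard sequencing. The recombinant E. coli strain carrying it was tested against a β-lactam panel in Etest format.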

Escherichia coli [23] = assay: Antimicrobial activity against Escherichia coli ATCC 25922 by Etest method in presence of clavulanic acid
Escherichia coli [24] = assay: Antimicrobial activity against Escherichia coli DH5[alpha] by Etest method
Escherichia coli [25] = assay: Antimicrobial activity against Escherichia coli DH5[alpha] isolate GC 8128 expressing bla SHV-105 gene by microdilution method in presence of clavulanic acid; how it was run: as §3
Escherichia coli [26] = assay: Antimicrobial activity against Escherichia coli DH5[alpha] isolate GC 7668 expressing bla SHV-48 gene by microdilution method in presence of clavulanic acid; how it was run: as §3
Escherichia coli [27] = assay: Antimicrobial activity against Escherichia coli DH5[alpha] isolate GC 8133 expressing bla […] gene by microdilution method in presence of clavulanic acid; how it was run: as §3
Escherichia coli [28] = assay: Antimicrobial activity against Escherichia coli DH5[alpha] isolate GC 8130 expressing bla SHV-1 gene by microdilution method in presence of clavulanic acid; how it was run: as §3
Escherichia coli [29] = assay: Antimicrobial activity against Escherichia coli DH5[alpha] by microdilution method in presence of clavulanic acid; how it was run: as §3
Escherichia coli [30] = assay: Antimicrobial activity against Escherichia coli ATCC 25922 by microdilution method in presence of clavulanic acid; how it was run: as §3

| SMILES | MIC (Escherichia coli [1]) [µg/mL] | MIC (Escherichia coli [2]) [µg/mL] | MIC (Escherichia coli [3]) [µg/mL] | MIC (Escherichia coli [4]) [µg/mL] | MIC (Escherichia coli [5]) [µg/mL] | MIC (Escherichia coli [6]) [µg/mL] | other results |
| --- | --- | --- | --- | --- | --- | --- | --- |
| CC1(C)S[C@@H]2[C@H](NC(=O)[C@H](N)c3ccccc3)C(=O)N2[C@H]1C(=O)O [AMPICILLIN] | > 128 | 4 (≈ 11.4 µM) | 8 (≈ 22.9 µM) | > 128 | > 128 | > 128 | – |
| CCN1CCN(C(=O)N[C@@H](C(=O)N[C@@H]2C(=O)N3[C@@H]2SC(C)(C)[C@@H]3C(=O)O)c2ccccc2)C(=O)C1=O [PIPERACILLIN] | > 128 | 2 (≈ 3.86 µM) | 0.5 (≈ 0.966 µM) | 64 (≈ 124 µM) | > 128 | > 128 | MIC (Escherichia coli [7]): 1 µg/mL; MIC (Escherichia coli [8]): 1 µg/mL; MIC (Escherichia coli [9]): 2 µg/mL; MIC (Escherichia coli [10]): 2 µg/mL; MIC (Escherichia coli [11]): > 128 µg/mL; MIC (Escherichia coli [12]): 0.5 µg/mL |
| CC(C)(O/N=C(\C(=O)N[C@@H]1C(=O)N2C(C(=O)[O-])=C(C[n+]3ccccc3)CS[C@H]12)c1csc(N)n1)C(=O)O [CEFTAZIDIME] | 1 (≈ 1.83 µM) | 0.25 (≈ 0.457 µM) | 0.25 (≈ 0.457 µM) | 0.5 (≈ 0.915 µM) | > 128 | > 128 | MIC (Escherichia coli [13]): < 0.5 µg/mL; MIC (Escherichia coli [14]): < 0.5 µg/mL; MIC (Escherichia coli [15]): 0.5 µg/mL; MIC (Escherichia coli [16]): > 32 µg/mL; MIC (Escherichia coli [17]): 0.125 µg/mL; MIC (Escherichia coli [18]): 0.125 µg/mL; MIC (Escherichia coli [19]): 0.094 µg/mL; MIC (Escherichia coli [20]): < 0.5 µg/mL; MIC (Escherichia coli [21]): > 32 µg/mL; MIC (Escherichia coli [22]): 0.25 µg/mL; MIC (Escherichia coli [23]): 0.125 µg/mL; MIC (Escherichia coli [24]): < 0.5 µg/mL |
| CO/N=C(\C(=O)N[C@@H]1C(=O)N2C(C(=O)O)=C(COC(C)=O)CS[C@H]12)c1csc(N)n1 [CEFOTAXIME] | ≤ 0.125 | ≤ 0.125 | ≤ 0.125 | ≤ 0.125 | 32 (≈ 70.3 µM) | 128 (≈ 281 µM) | MIC (Escherichia coli [13]): < 0.25 µg/mL; MIC (Escherichia coli [14]): < 0.25 µg/mL; MIC (Escherichia coli [15]): 0.023 µg/mL; MIC (Escherichia coli [16]): > 16 µg/mL; MIC (Escherichia coli [17]): 0.023 µg/mL; MIC (Escherichia coli [18]): 0.023 µg/mL; MIC (Escherichia coli [19]): 0.023 µg/mL; MIC (Escherichia coli [20]): < 0.25 µg/mL; MIC (Escherichia coli [21]): 2 µg/mL (≈ 4.39 µM); MIC (Escherichia coli [22]): 0.032 µg/mL; MIC (Escherichia coli [23]): 0.047 µg/mL; MIC (Escherichia coli [24]): < 0.25 µg/mL |
| CO[C@@]1(NC(=O)Cc2cccs2)C(=O)N2C(C(=O)O)=C(COC(N)=O)CS[C@@H]21 [CEFOXITIN] | 4 (≈ 9.36 µM) | 4 (≈ 9.36 µM) | 8 (≈ 18.7 µM) | 16 (≈ 37.4 µM) | 8 (≈ 18.7 µM) | 8 (≈ 18.7 µM) | – |
| C[C@H]1[C@H](NC(=O)/C(=N\OC(C)(C)C(=O)O)c2csc(N)n2)C(=O)N1S(=O)(=O)O [AZTREONAM] | 0.5 (≈ 1.15 µM) | 0.25 (≈ 0.574 µM) | ≤ 0.125 | 0.25 (≈ 0.574 µM) | > 128 | > 128 | – |
| CO/N=C(\C(=O)N[C@@H]1C(=O)N2C(C(=O)O)=C(COC(N)=O)CS[C@H]12)c1ccco1 [CEFUROXIME] | ≤ 0.125 | ≤ 0.125 | ≤ 0.125 | 0.25 (≈ 0.589 µM) | 64 (≈ 151 µM) | 128 (≈ 302 µM) | – |
| CO/N=C(\C(=O)N[C@@H]1C(=O)N2C(C(=O)[O-])=C(C[N+]3(C)CCCC3)CS[C@H]12)c1csc(N)n1 [CEFEPIME] | 0.5 (≈ 1.04 µM) | ≤ 0.125 | ≤ 0.125 | – | 128 (≈ 266 µM) | 16 (≈ 33.3 µM) | – |
| CC1(C)S[C@@H]2[C@H](NC(=O)[C@H](N)c3ccc(O)cc3)C(=O)N2[C@H]1C(=O)O [AMOXICILLIN] | – | – | – | – | – | – | MIC (Escherichia coli [25]): 16 µg/mL; MIC (Escherichia coli [26]): 32 µg/mL; MIC (Escherichia coli [27]): 32 µg/mL; MIC (Escherichia coli [28]): 16 µg/mL; MIC (Escherichia coli [29]): 8 µg/mL; MIC (Escherichia coli [30]): 8 µg/mL |
| C[C@@H](O)[C@H]1C(=O)N2C(C(=O)O)=C(SCCNC=N)C[C@H]12 [IMIPENEM ANHYDROUS] | 0.25 (≈ 0.835 µM) | ≤ 0.125 | 0.25 (≈ 0.835 µM) | – | 0.25 (≈ 0.835 µM) | – | – |
